According to ChEMBL document CHEMBL1151941, “Inhibition of influenza virus infections by sialylgalactose-binding peptides selected from a phage library” (J Med Chem, 2009):
Activity calls are given as the source filed them. The rule behind the calls is not given here. Where a SMILES comes first, the peptide text is derived from it. The star is where a group is joined. Stearoyl = CCCCCCCCCCCCCCCCCC(=O)*

Tests used:
Influenza A virus = assay: Antiviral activity against Influenza A virus (A/Puerto Rico/8/34(H1N1)) infected in MDCK cells after 30 mins by crystal violet-based plaque assay; assay type: functional, organism-based; details: A/Puerto Rico/8/1934(H1N1), 0.5 h
How it was run: (§1)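 MDCK cells in 6-well plates were exposed for 30 min at 37 °C, 5% CO2, to 0.2 mL virus (50-200 pfu) with C18-peptide from PBS stock (2 or 10 mM). After a PBS wash, cells were overlaid with 0.6% agarose/MEM (DEAE-dextran, HEPES, acetyltrypsin, BSA) for 2 days. Living cells were stained and plaques counted. IC50 is the concentration giving 50% inhibition.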

[1] = Critical micellar concentration of the compound; assay type: physicochemical
How it was run: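 N-stearoyl peptide amide was suspended in PBS containing 1 μM N-phenyl-1-naphthylamine and diluted to 1 nM-0.1 mM. Fluorescence (ex 350, em 450 nm) was read at 25 °C. The cmc is taken at the intersection of two straight lines in the intensity-versus-concentration plot.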

[2] = Binding affinity to ganglioside GM3 by ELISA relative to wild type fd phage clone
How it was run: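 GM3 monolayer was transferred from TBS (20 °C, 30 mN m-1) onto a BSA-blocked plastic plate. Phage clones (0.05-5 nM in TBS) were incubated 30 min at 4 °C. Detection used anti-fd antibody, then peroxidase anti-rabbit IgG (each 1 h, 4 °C), with o-phenylenediamine. ΔA was read at 492 nm in triplicate and expressed relative to wild-type fd phage.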

[3] = Binding affinity to ganglioside GM3 at 10 uM
[4] = Binding affinity to ganglioside GM3 by quartz crystal microbalance method
[5] = Binding affinity to ganglioside GlcCer by quartz crystal microbalance method
[6] = Binding affinity to ganglioside 6'GM3 by quartz crystal microbalance method
[7] = Ratio of Kd for ganglioside GM3 to Kd for ganglioside GalCer
[8] = Ratio of Kd for ganglioside GM3 to Kd for ganglioside 6'GM3
[9] = Ratio of Kd for ganglioside GM3 to Kd for ganglioside GlcCer
[10] = Binding affinity to ganglioside GalCer by quartz crystal microbalance method
H3N2 subtype = assay: Antiviral activity against Influenza A virus (A/Aichi/2/1968(H3N2)) infected in MDCK cells after 30 mins by crystal violet-based plaque assay; assay type: functional, organism-based; details: 0.5 h; how it was run: as §1
B16 [11] = assay: Inhibition of binding affinity to ganglioside GM3 in mouse B16 cells at 10 nM by flow cytometry in presence of Glc; assay type: cell-based
How it was run: (§2)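 B16 cells (2×10^5) were incubated 1 h on ice with phage (10 nM) with or without 1 mM Neu5Ac, Glc or GlcU. They were washed in 1% BSA/PBS, labelled with anti-fd antibody and FITC-conjugated antibody, and analysed by flow cytometry.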

B16 [12] = assay: Inhibition of binding affinity to ganglioside GM3 in mouse B16 cells at 10 nM by flow cytometry in presence of 1 mM Neu5Ac; assay type: cell-based; how it was run: as §2
[13] = Selectivity ratio of Kd for ganglioside GalCer to Kd for ganglioside GM3
B16 [14] = assay: Inhibition of binding affinity to ganglioside GM3 in mouse B16 cells pretreated with neuraminidase at pH 7.4 at 10 nM by flow cytometry; assay type: cell-based
How it was run: (§3)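 Sialic acid was removed from B16 cells (2×10^5) with 0.05 units Arthrobacter ureafaciens neuraminidase for 90 min at 37 °C, pH 6.5 or 7.4. After three washes, cells took 10 nM phage and were labelled with anti-fd antibody and FITC-conjugated antibody for flow cytometry.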

B16 [15] = assay: Inhibition of binding affinity to ganglioside GM3 in mouse B16 cells pretreated with neuraminidase at pH 6.5 at 10 nM by flow cytometry; assay type: cell-based; how it was run: as §3
B16 [16] = assay: Inhibition of binding affinity to ganglioside GM3 in mouse B16 cells at 10 nM by flow cytometry in presence of GlcU; assay type: cell-based; how it was run: as §2
B16 [17] = assay: Binding affinity to ganglioside GM3 in mouse B16 cells at 1 to 10 nM by flow cytometry; assay type: cell-based
How it was run: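 B16 monolayer cells (2×10^5) were given serially diluted phage (0.5-10 nM) in 1% BSA/PBS for 1 h on ice. After washes, they were labelled with anti-fd antibody and then FITC anti-rabbit IgG (each 0.5 h on ice) and analysed by flow cytometry.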

Compound: CCCCCCCCCCCCCCCCCC(=O)NCC(=O)N[C@@H](Cc1c[nH]c2ccccc12)C(=O)N[C@@H](Cc1c[nH]c2ccccc12)C(=O)N[C@@H](Cc1ccc(O)cc1)C(=O)N[C@@H](CCCCN)C(=O)NCC(=O)N[C@@H](CCCNC(=N)N)C(=O)N[C@@H](C)C(=O)N[C@@H](CCCNC(=N)N)C(=O)N[C@@H](C)C(=O)N[C@H](C(=O)N[C@@H](CO)C(=O)N[C@@H](C)C(=O)N[C@H](C(=O)N[C@@H](C)C(N)=O)C(C)C)C(C)C (Stearoyl-GWWYKGRARAVSAVA-NH2)
- IC50 (Influenza A virus): 89 µM
- CMC [1]: 0.8 µM

Compound: H-WRGVYFGDRWLGSQP-OH
- fold change (FC) [2]: 1.6

Compound: H-DFRRLPGAFWQLRQP-OH
- Activity [3]: 119 ng/cm2

Compound: H-RAVWRHSVATPSHSV-OH
- fold change (FC) [2]: 1.5
- Kd ([4]; read-out: Kd): 0.41 µM
- Kd ([5]; read-out: Kd): > 70 µM
- Kd ([6]; read-out: Kd): 2 µM
- Ratio [7]: < 0.006
- Ratio [8]: 0.2
- Ratio [9]: < 0.006
- Kd ([10]; read-out: Kd): > 70 µM

Compound: CCCCCCCCCCCCCCCCCC(=O)NCC(=O)N[C@@H](Cc1c[nH]c2ccccc12)C(=O)N[C@@H](Cc1c[nH]c2ccccc12)C(=O)N[C@@H](Cc1ccc(O)cc1)C(=O)N[C@@H](CCCCN)C(=O)NCC(=O)N[C@@H](CCCNC(=N)N)C(=O)N[C@@H](C)C(=O)N[C@@H](CCCNC(=N)N)C(=O)N1CCC[C@H]1C(=O)N[C@H](C(=O)N[C@@H](CO)C(=O)N[C@@H](C)C(=O)N[C@H](C(=O)N[C@@H](C)C(N)=O)C(C)C)C(C)C (Stearoyl-GWWYKGRARPVSAVA-NH2)
- IC50 (Influenza A virus): 3.2 µM
- IC50 (H3N2 subtype): > 10 µM
- CMC [1]: 0.8 µM

Compound: H-QQLVYNWWAVSSARR-OH
- fold change (FC) [2]: 1.1

Compound: CC(C)C[C@H](NC(=O)[C@H](CO)NC(=O)[C@H](CC(=O)O)NC(=O)[C@H](Cc1ccccc1)NC(=O)[C@H](C)NC(=O)[C@H](C)NC(=O)[C@H](CCCN)NC(=O)[C@H](C)NC(=O)[C@@H]1CCCN1C(=O)[C@H](CC(=O)O)NC(=O)[C@H](CC(=O)O)NC(=O)CNC(=O)[C@H](CCC(=O)O)NC(=O)[C@H](C)N)C(=O)N[C@@H](CCC(N)=O)C(=O)O
- Kd [4]: Not Active
- Kd [5]: Not Active
- Kd [6]: Not Active
- Kd [10]: Not Active

Compound: H-GWWYKGRARPVSAVA-NH2
- IC50 (Influenza A virus): > 500 µM

Compound: H-LWRPVLFHSAVRALG-OH
- fold change (FC) [2]: 1.7

Compound: CCCCCCCCCCCCCCCCCC(=O)N[C@@H](CCCNC(=N)N)C(=O)N[C@@H](C)C(=O)N[C@H](C(=O)N[C@@H](Cc1c[nH]c2ccccc12)C(=O)N[C@@H](CCCNC(=N)N)C(=O)N[C@@H](Cc1cnc[nH]1)C(=O)N[C@@H](CO)C(=O)N[C@H](C(=O)N[C@@H](C)C(=O)N[C@H](C(=O)N1CCC[C@H]1C(=O)N[C@@H](CO)C(=O)N[C@@H](Cc1cnc[nH]1)C(=O)N[C@@H](CO)C(=O)N[C@H](C(N)=O)C(C)C)[C@@H](C)O)C(C)C)C(C)C (Stearoyl-RAVWRHSVATPSHSV-NH2)
- IC50 (Influenza A virus): 6.5 µM
- IC50 (H3N2 subtype): 68 µM
- CMC [1]: 0.8 µM

Compound: H-GWYSSRHYVRSLNGL-OH
- fold change (FC) [2]: 1.4

Compound: CCCCCCCCCCCCCCCCCC(=O)NCC(=O)N[C@@H](C)C(=O)N[C@@H](Cc1c[nH]c2ccccc12)C(=O)N[C@@H](Cc1ccc(O)cc1)C(=O)N[C@@H](CCCCN)C(=O)NCC(=O)N[C@@H](CCCNC(=N)N)C(=O)N[C@@H](C)C(=O)N[C@@H](CCCNC(=N)N)C(=O)N1CCC[C@H]1C(=O)N[C@H](C(=O)N[C@@H](CO)C(=O)N[C@@H](C)C(=O)N[C@H](C(=O)N[C@@H](C)C(N)=O)C(C)C)C(C)C (Stearoyl-GAWYKGRARPVSAVA-NH2)
- IC50 (Influenza A virus): 53 µM
- CMC [1]: 0.8 µM

Compound: H-RAVWRHSVATPSHSV-NH2
- IC50 (Influenza A virus): > 500 µM

Compound: H-GWWYKGRARPVSAVA-OH
- fold change (FC) [2]: 2.1
- inhibition (B16 [11]): inactive
- Kd ([4]; read-out: Kd): 1.5 µM
- inhibition (B16 [12]): 61%
- Kd ([5]; read-out: Kd): > 70 µM
- Ratio [13]: 6.5
- Kd ([6]; read-out: Kd): 1.5 µM
- Ratio [7]: 0.15
- Activity [3]: 39 ng/cm2
- Ratio [8]: 1
- Ratio [9]: < 0.02
- inhibition (B16 [14]): inactive
- inhibition (B16 [15]): Active
- Kd ([10]; read-out: Kd): 9.8 µM
- inhibition (B16 [16]): 46%
- Activity (B16 [17]): Active

Compound: CCCCCCCCCCCCCCCCCC(=O)N[C@@H](C)C(=O)N[C@H](C(=O)N[C@@H](C)C(=O)N[C@@H](CO)C(=O)N[C@H](C(=O)N1CCC[C@H]1C(=O)N[C@@H](CCCNC(=N)N)C(=O)N[C@@H](C)C(=O)N[C@@H](CCCNC(=N)N)C(=O)NCC(=O)N[C@@H](CCCCN)C(=O)N[C@@H](Cc1ccc(O)cc1)C(=O)N[C@@H](Cc1c[nH]c2ccccc12)C(=O)N[C@@H](Cc1c[nH]c2ccccc12)C(=O)NCC(N)=O)C(C)C)C(C)C (Stearoyl-AVASVPRARGKYWWG-NH2)
- IC50 (Influenza A virus): 44 µM
- IC50 (H3N2 subtype): 17 µM
- CMC [1]: 0.8 µM

Compound: H-LSWPLHAGRGFRWVS-OH
- fold change (FC) [2]: 0.9

Compound: CCCCCCCCCCCCCCCCCC(=O)N[C@@H](C)C(=O)N[C@@H](CCC(=O)O)C(=O)N[C@H](C(=O)N[C@H](C(=O)N[C@@H](CCC(=O)O)C(=O)N[C@@H](CO)C(=O)N[C@@H](CS)C(=O)N[C@@H](CC(C)C)C(=O)N[C@@H](C)C(=O)N[C@@H](CCCCN)C(=O)N1CCC[C@H]1C(=O)N[C@@H](Cc1cnc[nH]1)C(=O)N[C@H](C(=O)N[C@@H](CCC(=O)O)C(=O)N[C@@H](CC(N)=O)C(N)=O)[C@H](C)O)C(C)C)[C@@H](C)O
- IC50 (Influenza A virus): 66 µM
- IC50 (H3N2 subtype): > 100 µM
- CMC [1]: 0.8 µM

Compound: CCCCCCCCCCCCCCCCCC(=O)N[C@@H](CC(=O)O)C(=O)N[C@@H](Cc1ccccc1)C(=O)N[C@@H](CCCNC(=N)N)C(=O)N[C@@H](CCCNC(=N)N)C(=O)N[C@@H](CC(C)C)C(=O)N1CCC[C@H]1C(=O)NCC(=O)N[C@@H](C)C(=O)N[C@@H](Cc1ccccc1)C(=O)N[C@@H](Cc1c[nH]c2ccccc12)C(=O)N[C@@H](CCC(N)=O)C(=O)N[C@@H](CC(C)C)C(=O)N[C@@H](CCCNC(=N)N)C(=O)N[C@@H](CCC(N)=O)C(=O)N1CCC[C@H]1C(N)=O (Stearoyl-DFRRLPGAFWQLRQP-NH2)
- IC50 (Influenza A virus): 52 µM
- IC50 (H3N2 subtype): 19 µM
- CMC [1]: 0.8 µM
